Results as given in paper PMC8945107 (ACS Omega, 2022).

Columns and labels:
A549 cells [1] = assay: Vacuolization, fluorescence inverted microscope; assay type: cell-based, human; conditions: 10 mM NAC with 2 μM 5e; vacuolization 12 h, MTT 24 h
How it was run: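 A549 cells were given 2 μM test compound for 12, 24 or 36 h, or 1–4 μM for 24 h, and photographed on an inverted fluorescence microscope. For antioxidant co-treatment, 10 mM NAC was combined with 2 μM compound. Vacuolization was imaged at 12 h, and viability was measured by MTT at 24 h (absorbance 570 nm after DMSO solubilisation).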

A549 cells [2] = assay: Detection of intracellular ROS; assay type: cell-based, human; conditions: 10 mM NAC with 2 μM 5e, 12 h
How it was run: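 A549 cells in 6-well plates were pretreated with NAC for 2 h, then treated with test compound. Afterward they were stained with 10 μM DCFH-DA in FBS-free medium for 0.5 h in the incubator and washed twice with PBS. Cells were collected, resuspended in PBS and analysed by flow cytometry.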

NCI-H460 = assay: MTT antiproliferative assay, NCI-H460; assay type: cell-based; conditions: Homo sapiens, NCI-H460, 48 h, read-out: IC50 NCI-H460
How it was run: (§1)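 Cells in 96-well plates were preincubated 24 h, then exposed to test compound 48 h. MTT solution (5 mg/mL stock) was added for 4 h, medium removed, formazan dissolved in DMSO, plate shaken 1 min and absorbance read at 570 nm. Three independent experiments.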

PC-3 = assay: MTT antiproliferative assay, PC-3; assay type: cell-based; conditions: Homo sapiens, PC-3, 48 h, read-out: IC50 PC-3
How it was run: as §1

[3] = tested on: human bronchial epithelioid cells (HBE); assay: MTT antiproliferative / cell viability assay, HBE; assay type: cell-based; conditions: 48 h, read-out: IC50 HBE
How it was run: as §1

IC50 (NCI-H460) [µM]	IC50 (PC-3) [µM]	SMILES	effect of NAC on vacuolization and cell death induced by 5e (A549 cells [1])	effect of NAC on ROS level induced by 5e (A549 cells [2])	IC50 [3] [µM]
–	–	CC(=O)N[C@@H](CS)C(=O)O [NAC, N-acetylcysteine]	could not remarkably suppress vacuolization and cell death	could inhibit the level of ROS	–
3.14 ± 0.57	1.13 ± 0.2	COc1cccc2c1C(=O)c1c(O)c3c(c(O)c1C2=O)C[C@@](O)(C(=O)CO)C[C@@H]3O[C@H]1C[C@H](N)[C@H](O)[C@H](C)O1 [DOX, Doxorubicin]	–	–	2.54 ± 0.16
